From ChEMBL document CHEMBL4043106, “Selective opioid growth factor receptor antagonists based on a stilbene isostere” (Bioorg Med Chem, 2017)
The source made the active and inactive calls. The rule behind the calls is not given here.

What was measured:
[1] = target: T1, Kappa-type opioid receptor (Homo sapiens, UniProt P41145); experiment: Antagonist activity at kappa opioid receptor (unknown origin) up to 10 uM by GTPgammaS functional assay
Procedure, shortened: (§1)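 GTPγS functional assay at KOR, DOR and MOR, run in both agonist and antagonist modes, with test concentrations up to 10 μM.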

[2] = target: T2, Mu-type opioid receptor (Homo sapiens, UniProt P35372); experiment: Antagonist activity at mu opioid receptor (unknown origin) up to 10 uM by GTPgammaS functional assay; procedure, shortened: as §1
T2 sequence (P35372 whole entry): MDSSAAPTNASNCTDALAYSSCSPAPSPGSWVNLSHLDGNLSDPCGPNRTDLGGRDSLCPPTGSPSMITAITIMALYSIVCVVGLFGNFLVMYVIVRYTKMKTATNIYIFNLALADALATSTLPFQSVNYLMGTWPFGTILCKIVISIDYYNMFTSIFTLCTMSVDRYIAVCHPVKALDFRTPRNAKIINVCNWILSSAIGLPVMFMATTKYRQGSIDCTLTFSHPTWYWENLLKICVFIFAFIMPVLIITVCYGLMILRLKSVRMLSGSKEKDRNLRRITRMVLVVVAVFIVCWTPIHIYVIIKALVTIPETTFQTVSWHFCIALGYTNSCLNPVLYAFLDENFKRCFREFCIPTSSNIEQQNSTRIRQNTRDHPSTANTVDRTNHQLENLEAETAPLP

[3] = target: T3, Opioid growth factor receptor (Homo sapiens) (UniProt Q9NZT2); experiment: Antagonist activity at OGFR in human SKOV3 cells assessed as cell growth inhibition at 5 to 10 uM treated as pulsed dose of 6 hrs every other day measured at 120 hrs post dose by hemacytometric method; format: cell-based
T3 sequence (whole entry): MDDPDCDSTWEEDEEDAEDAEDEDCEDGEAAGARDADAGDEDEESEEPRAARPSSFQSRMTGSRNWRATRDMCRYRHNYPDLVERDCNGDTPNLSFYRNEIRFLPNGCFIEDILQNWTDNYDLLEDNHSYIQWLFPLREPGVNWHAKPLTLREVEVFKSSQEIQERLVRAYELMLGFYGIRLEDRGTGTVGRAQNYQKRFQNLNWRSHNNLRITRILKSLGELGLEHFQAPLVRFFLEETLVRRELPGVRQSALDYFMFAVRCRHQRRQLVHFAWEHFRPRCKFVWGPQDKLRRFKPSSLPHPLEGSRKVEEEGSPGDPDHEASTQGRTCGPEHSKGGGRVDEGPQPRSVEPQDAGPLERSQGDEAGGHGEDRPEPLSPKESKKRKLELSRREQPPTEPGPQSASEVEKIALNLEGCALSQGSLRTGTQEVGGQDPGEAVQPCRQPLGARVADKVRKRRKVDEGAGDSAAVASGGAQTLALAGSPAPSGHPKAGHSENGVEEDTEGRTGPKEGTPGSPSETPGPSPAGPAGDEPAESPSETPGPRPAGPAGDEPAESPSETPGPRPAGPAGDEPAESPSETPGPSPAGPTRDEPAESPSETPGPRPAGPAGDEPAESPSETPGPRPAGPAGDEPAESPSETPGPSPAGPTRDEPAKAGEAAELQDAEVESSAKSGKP
Procedure, shortened: (§2)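 SKOV-3 ovarian cancer cells in RPMI 1640 with 10% fetal calf serum and antibiotics at 37°C, 5% CO2. Seeded at 20,000 cells/well and counted after 24 h for time 0. Compound or sterile water given either continuously (24 h daily) or pulsed for 6 h every 48 h. Cells counted at 96 and 120 h; concentration series used for the dose-response.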

[4] = target: Delta-type opioid receptor (Homo sapiens) (UniProt P41143); experiment: Antagonist activity at delta opioid receptor (unknown origin) up to 10 uM by GTPgammaS functional assay; procedure, shortened: as §1
Chain of Delta-type opioid receptor (Homo sapiens) (P41143 whole entry): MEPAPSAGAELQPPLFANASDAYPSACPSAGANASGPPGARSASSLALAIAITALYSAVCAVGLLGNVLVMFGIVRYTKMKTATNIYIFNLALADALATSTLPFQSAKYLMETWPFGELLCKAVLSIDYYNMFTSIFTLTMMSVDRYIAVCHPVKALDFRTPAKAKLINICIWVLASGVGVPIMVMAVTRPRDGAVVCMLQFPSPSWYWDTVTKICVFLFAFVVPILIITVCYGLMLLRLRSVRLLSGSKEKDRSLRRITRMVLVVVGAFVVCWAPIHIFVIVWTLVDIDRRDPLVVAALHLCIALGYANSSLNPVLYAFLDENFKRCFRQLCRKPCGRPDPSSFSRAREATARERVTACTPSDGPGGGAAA

[5] = target: Delta-type opioid receptor (Homo sapiens) (UniProt P41143); experiment: Agonist activity at human delta opioid receptor assessed as beta-arrestin recruitment up to 5 uM after 180 mins by chemiluminescence assay
Procedure, shortened: (§3)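 Commercial β-arrestin kit using cells transfected with human MOR, DOR or KOR. Cells plated and held 48 h at 37°C in 5% CO2. Compound added for 180 min at 37°C, starting at 5 μM with 1:3 serial dilutions. Reference agonists were DADLE (DOR), Met5-enkephalin (MOR) and dynorphin A (KOR). Detection reagent then added for 1 h at room temperature in the dark; chemiluminescence read.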

[6] = target: T1, Kappa-type opioid receptor; experiment: Agonist activity at kappa opioid receptor (unknown origin) up to 10 uM by GTPgammaS functional assay; procedure, shortened: as §1
[7] = target: T2, Mu-type opioid receptor; experiment: Agonist activity at mu opioid receptor (unknown origin) up to 10 uM by GTPgammaS functional assay; procedure, shortened: as §1
[8] = species: Chlorocebus aethiops; experiment: Antagonist activity at OGFR in African green monkey COS7 cells harboring OGF assessed as increase in cell growth at 1 uM after 72 hrs by BrdU incorporation assay
Procedure, shortened: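 COS-7 cells on coverslips exposed to compound (1 μM) for 24 h. BrdU added in fresh DMEM for 3 h, then cells stained with DAPI counterstain. At least 100 cells per treatment scored blind for BrdU incorporation; growth evaluated at 72 h.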

[9] = target: T3, Opioid growth factor receptor (Homo sapiens); experiment: Antagonist activity at OGFR in human SKOV3 cells assessed as cell growth inhibition at 10 uM treated as pulsed dose of 6 hrs every other day by hemacytometric method; format: cell-based; procedure, shortened: as §2
[10] = target: T2, Mu-type opioid receptor; experiment: Agonist activity at human mu opioid receptor assessed as beta-arrestin recruitment up to 5 uM after 180 mins by chemiluminescence assay; procedure, shortened: as §3
[11] = target: T3, Opioid growth factor receptor (Homo sapiens); experiment: Antagonist activity at OGFR in human SKOV3 cells assessed as increase in cell growth at 10 uM after 24 hrs by hemacytometric method; format: cell-based; procedure, shortened: as §2
[12] = target: Delta-type opioid receptor (Homo sapiens) (UniProt P41143); experiment: Agonist activity at delta opioid receptor (unknown origin) up to 10 uM by GTPgammaS functional assay; procedure, shortened: as §1
[13] = target: T1, Kappa-type opioid receptor; experiment: Agonist activity at human kappa opioid receptor assessed as beta-arrestin recruitment up to 5 uM after 180 mins by chemiluminescence assay; details: 3 h; procedure, shortened: as §3
[14] = target: T3, Opioid growth factor receptor (Homo sapiens); experiment: Antagonist activity at OGFR in human SKOV3 cells assessed as increase in cell growth at 0.1 to 10 uM treated continuously for 24 hrs measured at 120 hrs post dose by hemacytometric method; format: cell-based; procedure, shortened: as §2
[15] = species: Chlorocebus aethiops; experiment: Antagonist activity at OGFR in African green monkey COS7 cells harboring OGF assessed as increase in cell growth at 1 uM after 72 hrs by hemacytometric method
Procedure, shortened: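 COS-7 cells grown in DMEM with 10% fetal calf serum and antibiotics at 37°C, 5% CO2. Seeded at 20,000 cells/well and counted 24 h later as time 0. Treated with 1 μM compound or sterile water vehicle; growth counted at 72 h.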

[16] = target: T3, Opioid growth factor receptor (Homo sapiens); experiment: Antagonist activity at OGFR in human SKOV3 cells assessed as cell growth inhibition at 10 uM treated as pulsed dose of 6 hrs every other day measured at 120 hrs post dose by hemacytometric method; format: cell-based; procedure, shortened: as §2

T1 sequence (P41145 whole entry): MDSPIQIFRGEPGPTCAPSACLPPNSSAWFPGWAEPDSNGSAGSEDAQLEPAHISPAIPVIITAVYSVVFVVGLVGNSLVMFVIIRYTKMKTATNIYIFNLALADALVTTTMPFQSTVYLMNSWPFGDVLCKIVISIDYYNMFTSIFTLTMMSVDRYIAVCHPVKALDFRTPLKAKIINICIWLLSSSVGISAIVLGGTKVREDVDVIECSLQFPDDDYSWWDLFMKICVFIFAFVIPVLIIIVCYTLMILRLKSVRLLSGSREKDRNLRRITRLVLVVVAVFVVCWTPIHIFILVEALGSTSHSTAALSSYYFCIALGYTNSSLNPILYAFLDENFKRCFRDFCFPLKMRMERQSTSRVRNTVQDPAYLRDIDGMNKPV

In the case of `COc1cc(OC)c(C/C=C(\C)CCC=C(C)C)c(C(=O)Nc2cc(O)c(O)c(CC=C(C)C)c2)c1`, the inhibition [1] is reported as “inactive”, the “inhibition (INH)” value [2] is reported as “Not Active” and the “growth inhibition (GI)” value [3] is reported as “Active”. The inhibition [4] was “inactive”, the Activity [5] was “inactive” and the Activity [6] was “Not Active”. For the same compound, the Activity [7] was “inactive”, the inhibition [8] was “Active” and the “growth inhibition (GI)” value [9] was “Active”. For the same compound, the Activity [10] was “inactive”, the inhibition [11] was “Active” and the Activity [12] was “inactive”. For the same compound, the Activity [13] was “Not Active” and the inhibition [14] was “Active”.

`COc1cc(NC(=O)c2ccc(O)c(O)c2CC=C(C)C)c(C/C=C(\C)CCC=C(C)C)c(OC)c1` was tested, and the inhibition [1] was “inactive”, the “inhibition (INH)” value [2] was “Not Active” and the inhibition [4] was “inactive”. For the same compound, the Activity [5] was “inactive”, the Activity [6] was “Not Active” and the Activity [7] was “inactive”. The “growth inhibition (GI)” value [9] was “Active”, the “Cell growth increase (active/not active)” value [15] was “Active” and the Activity [10] was “inactive”. For the same compound, the inhibition [11] was “Active”, the Activity [12] was “inactive” and the Activity [13] was “Not Active”.

With `COc1cc(/C=C/c2cc(O)c(O)c(CC=C(C)C)c2)c(C/C=C(\C)CCC=C(C)C)c(OC)c1` the “Cell growth increase (active/not active)” value [15] was “inactive”.

In the case of `COc1cc(/C=C/c2ccc(O)c(O)c2CC=C(C)C)c(C/C=C(\C)CCC=C(C)C)c(OC)c1`, the “Cell growth increase (active/not active)” value [15] is reported as “Active”.

With `COc1cc(NC(=O)c2cc(O)c(O)c(CC=C(C)C)c2)c(C/C=C(\C)CCC=C(C)C)c(OC)c1` the inhibition [1] was “inactive”, the “inhibition (INH)” value [2] was “Not Active” and the inhibition [4] was “inactive”. For the same compound, the Activity [5] was “inactive”, the Activity [6] was “Not Active” and the Activity [7] was “inactive”. For the same compound, the “Cell growth increase (active/not active)” value [15] was “Active”, the Activity [10] was “inactive” and the Activity [12] was “inactive”. For the same compound, the Activity [13] was “Not Active”.

In the case of `COc1cc(OC)c(C/C=C(\C)CCC=C(C)C)c(C(=O)Nc2ccc(O)c(O)c2CC=C(C)C)c1`, the inhibition [1] is reported as “inactive”, the “inhibition (INH)” value [2] is reported as “Not Active” and the inhibition [4] is reported as “inactive”. For the same compound, the Activity [5] was “inactive”, the “growth inhibition (GI)” value [16] was “Active” and the Activity [6] was “Not Active”. The Activity [7] was “inactive”, the inhibition [8] was “inactive” and the “growth inhibition (GI)” value [9] was “Active”. For the same compound, the Activity [10] was “inactive”, the inhibition [11] was “Active” and the Activity [12] was “inactive”. For the same compound, the Activity [13] was “Not Active”.

In the case of `O=C1CC[C@@]2(O)[C@H]3Cc4ccc(O)c5c4[C@@]2(CCN3CC2CC2)[C@H]1O5`, the “growth inhibition (GI)” value [9] is reported as “Active” and the “Cell growth increase (active/not active)” value [15] is reported as “Active”.
